Experimental data published in ChEMBL document CHEMBL4138235, “Discovery of aliphatic-chain hydroxamates containing indole derivatives with potent class I histone deacetylase inhibitory activities” (Eur J Med Chem, 2018).

What was measured:
[1] = organism: Homo sapiens; experiment: Potency index, ratio of SAHA IC50 to test compound IC50 for class 1 HDAC in human HeLa nuclear extracts
Summary of the method: (§1)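 Fluorogenic deacetylase assay in 15 mM Tris-HCl pH 8.1, 0.25 mM EDTA, 250 mM NaCl, 10% glycerol. Enzyme and compound preincubated 5 min at 30 °C. Substrates: Boc-Lys(Ac)-AMC for HeLa extract, Boc-Lys(TFA)-AMC for HDAC8, KI 177 for HDAC1/2. Reaction ran 30 min at 30 °C, then trypsin with SAHA developed it 20 min; read at ex 355/em 460 nm. 0.1% DMSO set as 100% and 2 µM SAHA as 0%; run in triplicate; IC50 ratios relative to SAHA.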

[2] = Inhibition of class 1 HDAC in human HeLa nuclear extracts using Boc-Lys(Ac)-AMC as substrate preincubated for 5 mins followed by substrate addition measured after 30 mins by fluorescence assay
[3] = system: PC-3; experiment: Cytotoxicity against human PC3 cells assessed as growth inhibition after 48 hrs by SRB assay; assay type: functional, cell-based; conditions: PC-3, 48 h
[4] = system: A549; experiment: Cytotoxicity against human A549 cells assessed as growth inhibition after 48 hrs by SRB assay; assay type: functional, cell-based; conditions: A549, 48 h
[5] = biological target: T1, Histone deacetylase 2 (Homo sapiens, UniProt Q92769); experiment: Potency index, ratio of SAHA IC50 to test compound IC50 for full length recombinant human HDAC2 expressed in baculovirus infected Sf9 insect cells; summary of the method: as §1
[6] = biological target: Histone deacetylase 4 (Homo sapiens, UniProt P56524); experiment: Inhibition of N-terminal GST/C-terminal His-tagged recombinant human HDAC4 (648 to 1057 residues) expressed in baculovirus infected Sf9 insect cells using Boc-Lys(TFA)-AMC as substrate preincubated for 5 mins followed by substrate addition measured after 30 mins by fluorescence assay
[7] = biological target: Histone deacetylase 3/Nuclear receptor corepressor 2 (HDAC3/NCoR2) (Homo sapiens, UniProt O15379); experiment: Inhibition of C-terminal His-tagged/N-terminal GST-tagged full length recombinant human HDAC3/NcoR2 expressed in baculovirus infected Sf9 insect cells using KI 177 as substrate preincubated for 5 mins followed by substrate addition measured after 30 mins by fluorescence assay
[8] = biological target: Histone deacetylase 1 (Homo sapiens, UniProt Q13547); experiment: Inhibition of C-terminal FLAG/His-tagged full length recombinant human HDAC1 expressed in baculovirus infected Sf9 insect cells using KI 177 as substrate preincubated for 5 mins followed by substrate addition measured after 30 mins by fluorescence assay
[9] = biological target: T2, Histone deacetylase 8 (Homo sapiens, UniProt Q9BY41); experiment: Inhibition of C-terminal His-tagged recombinant human HDAC8 (1 to 377 residues) expressed in baculovirus infected Sf9 insect cells using Boc-Lys(TFA)-AMC as substrate preincubated for 5 mins followed by substrate addition measured after 30 mins by fluorescence assay
T2 sequence (Q9BY41 whole entry): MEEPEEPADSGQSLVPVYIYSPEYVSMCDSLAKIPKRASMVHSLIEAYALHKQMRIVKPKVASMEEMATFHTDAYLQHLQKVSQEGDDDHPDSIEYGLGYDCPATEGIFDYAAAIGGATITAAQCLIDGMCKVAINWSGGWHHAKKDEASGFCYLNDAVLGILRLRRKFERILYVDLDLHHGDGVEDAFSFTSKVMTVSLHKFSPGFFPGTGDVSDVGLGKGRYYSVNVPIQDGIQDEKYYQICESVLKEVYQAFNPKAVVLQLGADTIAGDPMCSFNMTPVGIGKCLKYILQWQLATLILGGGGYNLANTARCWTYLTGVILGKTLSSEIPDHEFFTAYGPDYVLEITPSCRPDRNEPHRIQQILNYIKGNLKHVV

[10] = biological target: T3, Histone deacetylase 7 (Homo sapiens, UniProt Q8WUI4); experiment: Inhibition of N-terminal GST-tagged human HDAC7 expressed in baculovirus infected Sf9 insect cells preincubated for 5 mins followed by substrate addition measured after 30 mins by fluorescence assay
T3 sequence (Q8WUI4 whole entry): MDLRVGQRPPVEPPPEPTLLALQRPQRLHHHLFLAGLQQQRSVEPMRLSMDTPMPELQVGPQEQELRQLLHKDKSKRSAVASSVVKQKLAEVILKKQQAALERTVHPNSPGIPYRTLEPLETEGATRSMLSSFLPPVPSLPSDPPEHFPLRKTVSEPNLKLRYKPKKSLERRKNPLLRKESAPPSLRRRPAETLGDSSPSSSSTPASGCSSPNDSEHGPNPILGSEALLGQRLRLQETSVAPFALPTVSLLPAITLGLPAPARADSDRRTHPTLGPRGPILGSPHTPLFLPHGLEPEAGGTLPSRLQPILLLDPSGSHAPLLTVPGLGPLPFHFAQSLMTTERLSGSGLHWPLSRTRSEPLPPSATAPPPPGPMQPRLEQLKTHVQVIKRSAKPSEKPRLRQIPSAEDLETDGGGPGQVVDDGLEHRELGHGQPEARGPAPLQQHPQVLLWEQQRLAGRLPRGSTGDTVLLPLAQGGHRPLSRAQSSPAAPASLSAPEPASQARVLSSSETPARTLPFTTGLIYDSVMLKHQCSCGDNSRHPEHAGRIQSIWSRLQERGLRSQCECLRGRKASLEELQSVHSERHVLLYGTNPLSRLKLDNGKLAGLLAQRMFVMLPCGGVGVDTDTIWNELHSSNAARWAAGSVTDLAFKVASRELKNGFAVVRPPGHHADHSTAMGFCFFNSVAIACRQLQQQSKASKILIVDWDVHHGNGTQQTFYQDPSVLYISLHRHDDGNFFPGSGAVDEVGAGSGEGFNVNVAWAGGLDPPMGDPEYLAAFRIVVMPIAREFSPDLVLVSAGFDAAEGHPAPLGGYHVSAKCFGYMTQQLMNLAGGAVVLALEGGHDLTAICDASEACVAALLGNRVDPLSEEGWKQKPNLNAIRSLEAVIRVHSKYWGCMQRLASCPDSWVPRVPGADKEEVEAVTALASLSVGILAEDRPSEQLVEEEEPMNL

[11] = biological target: T1, Histone deacetylase 2; experiment: biochemical; assay type: cell-based, Sf9
[12] = biological target: T4, Protein deacetylase HDAC6 (Homo sapiens, UniProt Q9UBN7); experiment: Inhibition of N-terminal GST-tagged human HDAC6 using Boc-Lys(Ac)-AMC as substrate preincubated for 5 mins followed by substrate addition measured after 30 mins by fluorescence assay
T4 sequence (Q9UBN7 whole entry): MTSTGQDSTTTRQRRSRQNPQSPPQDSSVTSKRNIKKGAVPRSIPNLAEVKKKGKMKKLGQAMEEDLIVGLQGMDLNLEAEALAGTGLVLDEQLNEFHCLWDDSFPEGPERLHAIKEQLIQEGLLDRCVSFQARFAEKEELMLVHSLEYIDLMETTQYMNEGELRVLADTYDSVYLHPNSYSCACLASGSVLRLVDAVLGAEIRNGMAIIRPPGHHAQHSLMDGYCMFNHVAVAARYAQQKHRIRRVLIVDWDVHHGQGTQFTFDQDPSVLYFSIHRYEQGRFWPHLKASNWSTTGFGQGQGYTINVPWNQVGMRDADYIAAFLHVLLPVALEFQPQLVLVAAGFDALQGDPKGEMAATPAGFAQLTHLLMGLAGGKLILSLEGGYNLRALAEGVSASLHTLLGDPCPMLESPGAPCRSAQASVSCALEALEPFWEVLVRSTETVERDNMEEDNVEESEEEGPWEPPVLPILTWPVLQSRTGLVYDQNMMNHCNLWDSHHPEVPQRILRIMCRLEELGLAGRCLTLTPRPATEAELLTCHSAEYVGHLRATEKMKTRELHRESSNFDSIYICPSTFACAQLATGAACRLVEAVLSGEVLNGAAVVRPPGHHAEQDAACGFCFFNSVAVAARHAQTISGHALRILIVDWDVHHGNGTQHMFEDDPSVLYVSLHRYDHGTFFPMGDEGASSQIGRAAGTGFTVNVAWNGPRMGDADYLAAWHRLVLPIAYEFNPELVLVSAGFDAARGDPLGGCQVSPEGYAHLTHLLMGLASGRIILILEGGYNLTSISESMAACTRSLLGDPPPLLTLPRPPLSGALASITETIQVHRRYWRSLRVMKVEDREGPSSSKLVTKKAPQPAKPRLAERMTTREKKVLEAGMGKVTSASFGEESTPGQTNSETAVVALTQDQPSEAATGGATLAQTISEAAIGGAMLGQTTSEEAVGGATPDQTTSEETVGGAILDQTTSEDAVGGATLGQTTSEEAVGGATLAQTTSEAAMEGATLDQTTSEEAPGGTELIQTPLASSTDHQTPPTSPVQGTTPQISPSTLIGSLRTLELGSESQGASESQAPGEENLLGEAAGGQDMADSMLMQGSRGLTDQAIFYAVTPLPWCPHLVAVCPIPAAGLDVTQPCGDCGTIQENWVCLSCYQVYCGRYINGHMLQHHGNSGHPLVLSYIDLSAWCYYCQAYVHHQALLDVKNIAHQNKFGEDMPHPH

[13] = biological target: Histone deacetylase 5 (Homo sapiens, UniProt Q9UQL6); experiment: Inhibition of full length recombinant human HDAC5 preincubated for 5 mins followed by substrate addition measured after 30 mins by fluorescence assay
[14] = biological target: Histone deacetylase 9 (Homo sapiens, UniProt Q9UKV0); experiment: Inhibition of C-terminal His-tagged recombinant human HDAC9 expressed in baculovirus infected Sf9 insect cells preincubated for 5 mins followed by substrate addition measured after 30 mins by fluorescence assay
Sequence of Histone deacetylase 9 (Q9UKV0 whole entry): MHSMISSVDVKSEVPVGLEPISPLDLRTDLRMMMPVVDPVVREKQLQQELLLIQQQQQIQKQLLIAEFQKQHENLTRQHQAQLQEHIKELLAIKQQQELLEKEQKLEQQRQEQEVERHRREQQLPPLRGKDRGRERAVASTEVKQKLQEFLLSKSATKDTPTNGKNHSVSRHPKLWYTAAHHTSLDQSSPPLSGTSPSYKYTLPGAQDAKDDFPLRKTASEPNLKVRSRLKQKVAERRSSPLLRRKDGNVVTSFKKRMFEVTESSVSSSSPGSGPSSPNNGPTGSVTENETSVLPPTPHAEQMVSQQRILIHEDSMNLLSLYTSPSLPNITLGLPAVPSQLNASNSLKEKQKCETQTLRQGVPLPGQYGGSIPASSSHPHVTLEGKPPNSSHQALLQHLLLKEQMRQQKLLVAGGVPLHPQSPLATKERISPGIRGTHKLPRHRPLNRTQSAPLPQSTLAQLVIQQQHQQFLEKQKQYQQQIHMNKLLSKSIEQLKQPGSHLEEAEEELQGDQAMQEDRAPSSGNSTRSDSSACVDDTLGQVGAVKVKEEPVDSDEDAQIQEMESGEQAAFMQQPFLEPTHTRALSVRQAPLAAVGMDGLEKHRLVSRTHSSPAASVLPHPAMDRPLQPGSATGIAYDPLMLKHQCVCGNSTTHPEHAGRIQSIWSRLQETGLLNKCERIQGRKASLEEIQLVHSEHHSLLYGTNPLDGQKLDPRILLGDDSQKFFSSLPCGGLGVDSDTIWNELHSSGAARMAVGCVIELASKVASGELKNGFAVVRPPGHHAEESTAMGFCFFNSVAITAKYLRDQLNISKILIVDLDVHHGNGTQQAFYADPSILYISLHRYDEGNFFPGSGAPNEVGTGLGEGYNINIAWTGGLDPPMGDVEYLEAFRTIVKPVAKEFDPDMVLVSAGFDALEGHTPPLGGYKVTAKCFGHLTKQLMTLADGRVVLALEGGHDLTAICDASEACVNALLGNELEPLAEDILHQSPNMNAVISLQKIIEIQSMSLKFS

T1 sequence (Q92769 whole entry, the tested form may be a part): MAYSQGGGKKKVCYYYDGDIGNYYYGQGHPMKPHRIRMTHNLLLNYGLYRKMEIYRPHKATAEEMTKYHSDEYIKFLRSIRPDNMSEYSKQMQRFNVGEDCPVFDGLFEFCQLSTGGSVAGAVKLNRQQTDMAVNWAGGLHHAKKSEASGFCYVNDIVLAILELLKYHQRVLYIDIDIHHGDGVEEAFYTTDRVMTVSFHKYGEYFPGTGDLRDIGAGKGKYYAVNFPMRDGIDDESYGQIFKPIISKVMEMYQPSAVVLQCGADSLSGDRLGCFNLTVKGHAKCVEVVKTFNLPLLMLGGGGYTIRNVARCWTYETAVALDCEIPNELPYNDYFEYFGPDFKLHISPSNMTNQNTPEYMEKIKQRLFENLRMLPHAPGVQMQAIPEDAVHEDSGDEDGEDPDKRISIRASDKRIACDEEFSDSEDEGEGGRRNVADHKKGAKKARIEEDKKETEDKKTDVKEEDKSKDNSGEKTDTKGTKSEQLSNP
Sequence of Histone deacetylase 3/Nuclear receptor corepressor 2 (HDAC3/NCoR2) (O15379 whole entry): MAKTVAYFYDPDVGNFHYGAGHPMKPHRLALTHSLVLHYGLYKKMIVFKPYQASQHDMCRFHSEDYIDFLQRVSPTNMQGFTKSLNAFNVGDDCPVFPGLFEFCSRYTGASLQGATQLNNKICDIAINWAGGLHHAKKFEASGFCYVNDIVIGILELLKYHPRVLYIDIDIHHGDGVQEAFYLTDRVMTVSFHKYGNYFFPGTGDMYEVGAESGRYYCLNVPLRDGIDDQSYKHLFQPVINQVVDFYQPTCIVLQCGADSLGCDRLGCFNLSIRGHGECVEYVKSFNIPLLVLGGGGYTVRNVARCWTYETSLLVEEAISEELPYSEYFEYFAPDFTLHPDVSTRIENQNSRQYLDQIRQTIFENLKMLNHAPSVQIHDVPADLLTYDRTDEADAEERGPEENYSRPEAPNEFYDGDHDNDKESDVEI
Sequence of Histone deacetylase 3/Nuclear receptor corepressor 2 (HDAC3/NCoR2) (Q9Y618 whole entry, further chain): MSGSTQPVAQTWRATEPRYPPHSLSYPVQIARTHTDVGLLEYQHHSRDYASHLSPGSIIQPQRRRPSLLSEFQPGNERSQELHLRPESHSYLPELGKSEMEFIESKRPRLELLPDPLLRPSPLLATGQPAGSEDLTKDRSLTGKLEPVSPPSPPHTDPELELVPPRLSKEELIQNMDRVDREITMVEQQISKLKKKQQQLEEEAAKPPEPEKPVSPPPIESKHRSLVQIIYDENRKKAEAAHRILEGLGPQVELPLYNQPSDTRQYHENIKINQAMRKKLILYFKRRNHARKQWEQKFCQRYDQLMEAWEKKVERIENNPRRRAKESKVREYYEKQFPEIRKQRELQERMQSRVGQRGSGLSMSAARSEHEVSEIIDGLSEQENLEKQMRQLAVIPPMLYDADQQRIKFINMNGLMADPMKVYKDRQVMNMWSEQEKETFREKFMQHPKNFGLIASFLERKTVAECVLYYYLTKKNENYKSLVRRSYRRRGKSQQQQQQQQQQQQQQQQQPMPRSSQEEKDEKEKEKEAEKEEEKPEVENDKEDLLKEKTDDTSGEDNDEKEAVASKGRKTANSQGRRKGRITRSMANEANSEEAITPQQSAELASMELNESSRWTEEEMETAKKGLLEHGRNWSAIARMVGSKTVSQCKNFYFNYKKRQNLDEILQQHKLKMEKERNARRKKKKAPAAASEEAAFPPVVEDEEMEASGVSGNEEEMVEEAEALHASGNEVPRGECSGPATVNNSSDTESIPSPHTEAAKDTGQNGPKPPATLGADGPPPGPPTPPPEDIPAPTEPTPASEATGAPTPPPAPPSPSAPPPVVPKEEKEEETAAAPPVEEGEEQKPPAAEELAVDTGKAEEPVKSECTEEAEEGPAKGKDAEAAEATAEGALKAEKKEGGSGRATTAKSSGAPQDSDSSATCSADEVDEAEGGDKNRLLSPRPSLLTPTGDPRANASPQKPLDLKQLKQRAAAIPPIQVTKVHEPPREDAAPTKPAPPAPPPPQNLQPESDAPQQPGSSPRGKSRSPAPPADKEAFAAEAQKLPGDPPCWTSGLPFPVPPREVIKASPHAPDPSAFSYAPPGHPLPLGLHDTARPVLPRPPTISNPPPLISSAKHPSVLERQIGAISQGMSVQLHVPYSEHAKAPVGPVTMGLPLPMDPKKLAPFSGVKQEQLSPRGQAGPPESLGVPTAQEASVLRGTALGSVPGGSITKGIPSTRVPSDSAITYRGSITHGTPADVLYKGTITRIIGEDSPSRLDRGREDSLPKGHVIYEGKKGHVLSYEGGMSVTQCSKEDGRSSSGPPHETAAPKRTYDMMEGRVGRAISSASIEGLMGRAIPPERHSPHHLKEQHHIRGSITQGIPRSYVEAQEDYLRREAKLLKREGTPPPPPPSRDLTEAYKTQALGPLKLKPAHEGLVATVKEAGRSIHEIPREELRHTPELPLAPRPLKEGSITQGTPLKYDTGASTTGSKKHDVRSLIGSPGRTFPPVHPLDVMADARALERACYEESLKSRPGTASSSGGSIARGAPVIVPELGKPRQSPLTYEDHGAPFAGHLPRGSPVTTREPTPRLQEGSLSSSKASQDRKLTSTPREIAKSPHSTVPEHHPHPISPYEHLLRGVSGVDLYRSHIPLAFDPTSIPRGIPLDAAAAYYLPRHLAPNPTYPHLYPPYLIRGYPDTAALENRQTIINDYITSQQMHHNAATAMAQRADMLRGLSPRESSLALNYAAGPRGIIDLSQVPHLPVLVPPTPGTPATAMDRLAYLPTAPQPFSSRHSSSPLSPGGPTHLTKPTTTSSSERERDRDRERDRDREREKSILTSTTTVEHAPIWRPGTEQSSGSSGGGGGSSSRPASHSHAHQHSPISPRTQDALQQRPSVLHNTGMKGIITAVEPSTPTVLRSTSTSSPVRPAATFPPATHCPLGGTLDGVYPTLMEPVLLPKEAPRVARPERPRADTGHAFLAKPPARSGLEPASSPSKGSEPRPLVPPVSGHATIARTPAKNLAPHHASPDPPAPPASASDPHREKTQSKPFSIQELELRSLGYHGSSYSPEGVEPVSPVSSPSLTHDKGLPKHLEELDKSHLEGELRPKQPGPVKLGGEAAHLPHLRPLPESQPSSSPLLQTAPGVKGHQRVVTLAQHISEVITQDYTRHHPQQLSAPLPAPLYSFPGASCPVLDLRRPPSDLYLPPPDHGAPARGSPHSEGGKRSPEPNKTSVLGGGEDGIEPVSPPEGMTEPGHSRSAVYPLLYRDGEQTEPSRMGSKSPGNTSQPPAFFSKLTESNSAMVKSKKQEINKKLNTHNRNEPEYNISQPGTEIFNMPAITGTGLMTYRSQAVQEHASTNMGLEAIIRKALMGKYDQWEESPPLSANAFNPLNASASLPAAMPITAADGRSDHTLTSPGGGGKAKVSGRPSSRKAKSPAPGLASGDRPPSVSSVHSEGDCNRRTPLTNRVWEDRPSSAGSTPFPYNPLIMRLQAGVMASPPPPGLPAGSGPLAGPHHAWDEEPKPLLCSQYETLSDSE
Sequence of Histone deacetylase 1 (Q13547 whole entry, the tested form may be a part): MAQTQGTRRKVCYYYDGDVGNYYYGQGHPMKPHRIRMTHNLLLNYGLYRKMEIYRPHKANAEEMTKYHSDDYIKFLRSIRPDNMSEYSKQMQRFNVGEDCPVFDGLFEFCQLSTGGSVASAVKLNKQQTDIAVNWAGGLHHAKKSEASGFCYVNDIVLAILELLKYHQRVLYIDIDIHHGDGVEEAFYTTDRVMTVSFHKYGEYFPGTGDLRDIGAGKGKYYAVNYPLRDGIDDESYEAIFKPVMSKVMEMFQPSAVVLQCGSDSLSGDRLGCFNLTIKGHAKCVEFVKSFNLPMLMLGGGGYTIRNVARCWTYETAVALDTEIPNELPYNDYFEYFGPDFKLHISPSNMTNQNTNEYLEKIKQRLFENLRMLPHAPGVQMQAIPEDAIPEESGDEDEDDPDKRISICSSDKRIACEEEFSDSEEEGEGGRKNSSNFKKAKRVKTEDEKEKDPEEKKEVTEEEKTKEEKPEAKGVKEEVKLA

IC50 [2] [nM] | SMILES | IC50 [3] [nM] | IC50 [4] [nM] | also measured
22.5 | COc1cc2ccn(CCCOc3cccc(NC(=O)CCCCCCC(=O)NO)c3)c2c(OC)c1OC | 2700 | 2700 | Ratio IC50 [1]: 2 to 5
11.5 | COc1cc2ccn(CCOc3cccc(NC(=O)CCCCCCC(=O)NO)c3)c2c(OC)c1OC | 1300 | 2400 | Ratio IC50 [5]: 2; IC50 [6]: > 10000 nM; IC50 [7]: 72.5 nM; Ratio IC50 [1]: 2 to 5; IC50 [8]: 11.1 nM; IC50 [9]: 421 nM; IC50 [10]: > 10000 nM; IC50 [11]: 111 nM; IC50 [12]: 9.6 nM; IC50 [13]: > 10000 nM; IC50 [14]: > 10000 nM
40 | COc1ccc2c(ccn2CCOc2cccc(NC(=O)CCCCCCCC(=O)NO)c2)c1 |  |  | 
41.3 | O=C(CCCCCCC(=O)Nc1cccc(OCCn2ccc3cc(Br)ccc32)c1)NO |  |  | 
57.2 | COc1cc2ccn(CCOc3ccc(NC(=O)CCCCCCC(=O)NO)cc3)c2c(OC)c1OC | 4400 | 4900 | 
111 | COc1cc2ccn(CCCCOc3ccccc3NC(=O)CCCCCCC(=O)NO)c2c(OC)c1OC | 2400 | 4800 | 
110 | COc1cc2ccn(CCOc3ccccc3NC(=O)CCCCCCC(=O)NO)c2c(OC)c1OC | 5600 | 5900 | 
111 | COc1cc2ccn(CCCOc3ccccc3NC(=O)CCCCCCC(=O)NO)c2c(OC)c1OC | 3900 | 5000 | 
23.1 | O=C(CCCCCCC(=O)Nc1cccc(OCCn2ccc3ccccc32)c1)NO |  |  | 
298 | COc1ccc2c(ccn2CCOc2cccc(NC(=O)CCCCCCCCC(=O)NO)c2)c1 |  |  | 
13.5 | COc1cccc2ccn(CCOc3cccc(NC(=O)CCCCCCC(=O)NO)c3)c12 | 1400 | 1900 | 
186 | COc1ccc2c(ccn2CCOc2cccc(NC(=O)CCCCC(=O)NO)c2)c1 |  |  | 
17.8 | COc1cc2ccn(CCCCOc3cccc(NC(=O)CCCCCCC(=O)NO)c3)c2c(OC)c1OC | 2100 | 2400 | IC50 [6]: > 10000 nM; IC50 [7]: 108 nM; Ratio IC50 [1]: 2 to 5; IC50 [8]: 29.3 nM; IC50 [9]: 752 nM; IC50 [10]: > 10000 nM; IC50 [11]: 1000 nM; IC50 [12]: 8.5 nM; IC50 [13]: > 10000 nM; IC50 [14]: > 10000 nM
46.4 | COc1cc2ccn(CCCCOc3ccc(NC(=O)CCCCCCC(=O)NO)cc3)c2c(OC)c1OC | 7700 | 9700 | 
139 | COc1cc2ccn(CCCOc3ccc(NC(=O)CCCCCCC(=O)NO)cc3)c2c(OC)c1OC | 6900 | 5900 | 
14.9 | COc1ccc2ccn(CCOc3cccc(NC(=O)CCCCCCC(=O)NO)c3)c2c1 | 1800 | 4200 | 
